Tests used:
5-HT1B receptor [1] = target: T1, 5-HT1B receptor (Macaca mulatta, UniProt F6SFA9); test: Baseline brain PET imaging with [11C]P943; assay type: in vivo, Rhesus monkey
Outline: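 Rhesus monkeys (5-8 kg) were fasted overnight, given ketamine 10 mg/kg i.m. and glycopyrrolate, then kept on ~2% isoflurane and scanned on HRRT PET after a transmission scan. Tracer dose was 5-7 mCi. Bolus scan: one animal, 120 min list-mode acquisition. Bolus plus infusion scans: Kbol 150 min, four animals. BPND = mean ROI/cerebellum concentration over 70-100 min, minus 1.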

5-HT1B receptor [2] = target: T1, 5-HT1B receptor; test: Binding selectivity PET study: blocking of [11C]P943 with GR127935; assay type: in vivo, Rhesus monkey
Outline: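 About three hours later came a second scan with GR127935 2 mg/kg i.v. bolus given before the tracer. Dose was 5.4 ± 0.7 mCi at 6.3 ± 0.9 mCi/nmol. BPND = ROI/cerebellum ratio from 70-100 min, minus 1, in control and blocked scans.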

5-HT1B receptor [3] = target: T1, 5-HT1B receptor; test: Binding saturability PET study; assay type: in vivo, Rhesus monkey; settings: high SA
Outline: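 Self-block design: 2 anesthetized rhesus monkeys, each scanned on two days at high, medium and low specific activity by adding unlabeled test compound (12 scans). Dosing was 2 min i.v. bolus plus 118 min constant infusion, Kbol 150 min for high-SA scans. Net high SA at injection was 111.7 MBq/nmol. BPND = ROI/cerebellum equilibrium ratio over 70-100 min, minus 1.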

5-HT1B = 5-HT1B (Homo sapiens, UniProt P28222); test: NIMH Psychoactive Drug Screening Program binding; settings: based on the in vitro data
Chain of 5-HT1B (P28222 whole entry, species assumed): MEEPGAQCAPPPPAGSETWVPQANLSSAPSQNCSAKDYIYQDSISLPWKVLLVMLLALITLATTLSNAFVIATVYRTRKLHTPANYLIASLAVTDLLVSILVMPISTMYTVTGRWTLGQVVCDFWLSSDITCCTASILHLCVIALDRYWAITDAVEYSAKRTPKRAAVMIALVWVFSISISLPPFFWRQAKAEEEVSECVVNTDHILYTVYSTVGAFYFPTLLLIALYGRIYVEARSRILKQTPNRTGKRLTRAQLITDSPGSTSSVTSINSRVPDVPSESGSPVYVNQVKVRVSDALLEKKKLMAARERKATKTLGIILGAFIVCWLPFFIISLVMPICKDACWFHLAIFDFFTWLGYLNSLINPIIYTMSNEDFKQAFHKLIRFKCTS

human 5-HT1B receptor = settings: selectivity; cited from earlier work
[4] = Mean of two monkeys, GR127935 2 mg/kg i.v.
[5] = Monkey#1, GR127935 2 mg/kg i.v.
[6] = Monkey#2, GR127935 2 mg/kg i.v.

T1 sequence (F6SFA9 1-390): as the sequence (P28222 whole entry, species assumed) above, with V20A, A35T, S45A, I105V, E198D, K301R, M337L counted along it

Compound: COC(C)(C)c1ccc(N2CC[C@@H](Cc3ccccc3N3CCN(C)CC3)C2=O)cc1 [[^11C]P943, (R)-1-(4-(2-methoxypropan-2-yl)phenyl)-3-(2-(4-methylpiperazin-1-yl)benzyl)pyrrolidin-2-one]
- time of peak uptake in most brain regions (5-HT1B receptor [1]; 2 hr baseline scan, bolus injection): 10 to 30 min
- time at which equilibrium was reached in the brain (5-HT1B receptor [1]; bolus plus infusion): ~70 min
- BPND frontal cortex, control scan (5-HT1B receptor [2]; before blockade, paired study): 0.49
- BPND occipital, control scan (5-HT1B receptor [2]; before blockade, paired study): 0.71
- BPND at high specific activity, globus pallidus (5-HT1B receptor [3]): 0.57
- BPND at high specific activity, occipital cortex (5-HT1B receptor [3]; highest value): 0.80

Compound: COC(C)(C)c1ccc(N2CC[C@@H](Cc3ccccc3N3CCN(C)CC3)C2=O)cc1 [P943, R-1-[4-(2-methoxy-isopropyl)-phenyl]-3-[2-(4-methyl-piperazin-1-yl)benzyl]-pyrrolidin-2-one]
- affinity for 5HT1B higher than for 5-HT1A receptors (5-HT1B): 50-100 times
- affinity for other 5-HT and non-5-HT receptors lower than for 5-HT1B (human 5-HT1B receptor): at least 100 fold

Compound: COc1ccc(NC(=O)c2ccc(-c3ccc(-c4noc(C)n4)cc3C)cc2)cc1N1CCN(C)CC1 [GR127935]
- %Reduction in BPND Caudate (5-HT1B receptor [2]; [4]): 62%
- %Reduction in BPND Cingulate (5-HT1B receptor [2]; [4]): 64%
- %Reduction in BPND Frontal (5-HT1B receptor [2]; [4]): 91%
- %Reduction in BPND Globus Pallidus (5-HT1B receptor [2]; [4]): 73%
- %Reduction in BPND Insula (5-HT1B receptor [2]; [4]): 53%
- %Reduction in BPND Occipital (5-HT1B receptor [2]; [4]): 95%
- %Reduction in BPND Putamen (5-HT1B receptor [2]; [4]): 40%
- %Reduction in BPND Thalamus (5-HT1B receptor [2]; [4]): 75%
- %Reduction in BPND Caudate (5-HT1B receptor [2]; [5]): 78%
- %Reduction in BPND Cingulate (5-HT1B receptor [2]; [5]): 66%
- %Reduction in BPND Frontal (5-HT1B receptor [2]; [5]): 84%
- %Reduction in BPND Globus Pallidus (5-HT1B receptor [2]; [5]): 80%
- %Reduction in BPND Insula (5-HT1B receptor [2]; [5]): 61%
- %Reduction in BPND Occipital (5-HT1B receptor [2]; [5]): 96%
- %Reduction in BPND Putamen (5-HT1B receptor [2]; [5]): 47%
- %Reduction in BPND Thalamus (5-HT1B receptor [2]; [5]): 76%
- %Reduction in BPND Caudate (5-HT1B receptor [2]; [6]): 45%
- %Reduction in BPND Cingulate (5-HT1B receptor [2]; [6]): 61%
- %Reduction in BPND Frontal (5-HT1B receptor [2]; [6]): 98%
- %Reduction in BPND Globus Pallidus (5-HT1B receptor [2]; [6]): 66%
- %Reduction in BPND Insula (5-HT1B receptor [2]; [6]): 45%
- %Reduction in BPND Occipital (5-HT1B receptor [2]; [6]): 94%
- %Reduction in BPND Putamen (5-HT1B receptor [2]; [6]): 33%
- %Reduction in BPND Thalamus (5-HT1B receptor [2]; [6]): 74%
- BPND frontal cortex after blockade (5-HT1B receptor [2]; after GR127935 2 mg/kg i.v.): 0.06
- BPND occipital after blockade (5-HT1B receptor [2]; after GR127935 2 mg/kg i.v.): 0.03
